The target in data set [1] is Cytochrome P450 2C9 (Homo sapiens, UniProt P11712). The data set is described as follows: Inhibition of CYP2C9 (unknown origin). The format is ADME.
Data set [2] is described as follows: Clearance in Sprague-Dawley rat. Particulars: in vivo. In kind it is ADME. The essentials: (§1)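 IV and PO pharmacokinetics in male Sprague-Dawley rats, n = 1–3. The oral dose was a 2–3 mg/kg solution. Plasma clearance, Vss and oral bioavailability were determined.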
The test system of data set [3] is Rattus norvegicus. The data set can be described thus: Reversal of amphetamine-induced hyperlocomotion in Sprague-Dawley rat at 10 mg/kg, po pretreated 30 mins post habituation in the chamber followed by amphetamine injection after 30 mins measured after 60 mins. In kind it is functional. In outline:
(§2)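 Male Sprague-Dawley rats, n = 6–24 per dose group, were habituated in the chamber for 30 min. The compound or vehicle (10% tween-80 in water, v/v) was then given orally. Amphetamine 0.75 mg/kg was injected subcutaneously 30 min later. Total ambulations over t = 60–120 min gave % reversal of AHL, reported as mean ± SEM.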

Data set [4] in a line: Ratio of unbound brain to plasma concentration in Sprague-Dawley rat administered as iv cassette dose measured at 0.25 hrs post dose. The format is ADME, organism-based.
Data set [5] in a line: Volume of distribution at steady state in Sprague-Dawley rat. The settings on record: in vivo, read-out: Vdss. In kind it is ADME. The essentials: as §1
In data set [6] the test system is Rattus norvegicus. The data set is described as follows: Reversal of amphetamine-induced hyperlocomotion in Sprague-Dawley rat at 3 mg/kg, po pretreated 30 mins post habituation in the chamber followed by amphetamine injection after 30 mins measured after 60 mins. The format is functional. In outline: as §2
The target in data set [7] is Cytochrome P450 2D6 (Homo sapiens, UniProt P10635). The data set is described as follows: Inhibition of CYP2D6 (unknown origin). The format is ADME.
Data set [8] has as its target T1, Muscarinic acetylcholine receptor M2 (Homo sapiens, UniProt P08172).
T1 sequence (P08172 whole entry): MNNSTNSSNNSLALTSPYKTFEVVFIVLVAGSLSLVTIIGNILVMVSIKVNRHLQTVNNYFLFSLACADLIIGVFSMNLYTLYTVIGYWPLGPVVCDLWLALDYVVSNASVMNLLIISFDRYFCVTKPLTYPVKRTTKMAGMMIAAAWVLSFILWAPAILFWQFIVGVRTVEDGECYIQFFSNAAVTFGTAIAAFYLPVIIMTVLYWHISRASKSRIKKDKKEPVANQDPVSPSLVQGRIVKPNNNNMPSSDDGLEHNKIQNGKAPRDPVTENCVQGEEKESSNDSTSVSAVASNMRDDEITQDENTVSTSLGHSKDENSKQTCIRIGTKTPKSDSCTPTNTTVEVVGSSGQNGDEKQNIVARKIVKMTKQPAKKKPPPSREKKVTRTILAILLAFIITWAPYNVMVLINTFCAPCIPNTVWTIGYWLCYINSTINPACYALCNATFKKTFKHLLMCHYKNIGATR
The data set is described as follows: Activity at human M2 receptor assessed as increase in acetylcholine-induced calcium mobilization. In kind it is functional. For orientation: Calcium flux is commonly read through the fluorescence of an indicator in the cells.

The nature of data set [9]: Brain to plasma permeability coefficient, Kp of the compound in Sprague-Dawley rat administered as iv cassette dose measured at 0.25 hrs post dose. The settings on record: brain, 0.25 h. The format is ADME, organism-based.
Data set [10] deals with T2, Muscarinic acetylcholine receptor M4 (Homo sapiens) (UniProt P08173).
T2 sequence (whole entry): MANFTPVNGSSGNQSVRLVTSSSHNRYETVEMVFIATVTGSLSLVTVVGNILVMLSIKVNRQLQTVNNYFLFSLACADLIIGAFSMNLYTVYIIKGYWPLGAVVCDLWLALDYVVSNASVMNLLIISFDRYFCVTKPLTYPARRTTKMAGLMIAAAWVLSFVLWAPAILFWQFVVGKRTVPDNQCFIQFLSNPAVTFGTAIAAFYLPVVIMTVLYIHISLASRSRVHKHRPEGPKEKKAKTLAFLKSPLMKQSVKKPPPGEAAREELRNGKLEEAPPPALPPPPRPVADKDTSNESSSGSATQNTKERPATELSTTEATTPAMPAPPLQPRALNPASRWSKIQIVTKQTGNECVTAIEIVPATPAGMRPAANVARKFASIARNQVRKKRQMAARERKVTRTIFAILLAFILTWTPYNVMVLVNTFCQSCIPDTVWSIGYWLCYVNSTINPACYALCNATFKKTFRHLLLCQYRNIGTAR
The data set is described as follows: Positive allosteric modulation of human M4 receptor expressed in CHO cells co-expressing Gqi5 assessed as increase in acetylcholine-induced calcium mobilization relative to acetylcholine. The format is functional, cell-based. The essentials:
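Calcium mobilization in CHO cells stably co-expressing hM4 and Gqi5, tested in the presence of a fixed EC20 concentration of acetylcholine. Values are means of three independent experiments, each run in triplicate.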

Data set [11] has as its system Rattus norvegicus. The data set can be described thus: Reversal of amphetamine-induced hyperlocomotion in Sprague-Dawley rat at 30 mg/kg, po pretreated 30 mins post habituation in the chamber followed by amphetamine injection after 30 mins measured after 60 mins. In kind it is functional. The essentials:
as §2

For data set [12], the system named is Rattus norvegicus. The data set is described as follows: Reversal of amphetamine-induced hyperlocomotion in Sprague-Dawley rat at 56.6 mg/kg, po pretreated 30 mins post habituation in the chamber followed by amphetamine injection after 30 mins measured after 60 mins. In kind it is functional. The settings on record: in the assay text read “1 mg/kg” for “56.6 mg/kg”. The essentials:
as §2

A short description of data set [13]: Elimination half-life in Sprague-Dawley rat. Particulars: in vivo, read-out: beta t1/2 (converted). The format is ADME.
In data set [14] the target is T3, Muscarinic acetylcholine receptor M4 (Homo sapiens, UniProt P08173).
T3 sequence (P08173 whole entry): T2 sequence (whole entry)
The data set is described as follows: Positive allosteric modulation of human M4 receptor expressed in CHO cells co-expressing Gqi5 assessed as increase in acetylcholine-induced calcium mobilization.

In data set [15] the test system is MDR1. The data set is described as follows: Efflux ratio of permeability in MDCK2-MDR1 cells. The format is ADME, cell-based, Canis lupus familiaris. Particulars: dog, MDCK-MDR1.
For data set [16], the target named is T4, Muscarinic acetylcholine receptor M2 (Homo sapiens) (UniProt P08172).
T4 sequence (whole entry): T1 sequence (P08172 whole entry)
The data set can be described thus: Activity at human M2 receptor assessed as increase in acetylcholine-induced calcium mobilization relative to acetylcholine. In kind it is functional.

The target of data set [17] is T5, Cytochrome P450 1A2 (Homo sapiens, UniProt P05177).
T5 sequence (P05177 whole entry): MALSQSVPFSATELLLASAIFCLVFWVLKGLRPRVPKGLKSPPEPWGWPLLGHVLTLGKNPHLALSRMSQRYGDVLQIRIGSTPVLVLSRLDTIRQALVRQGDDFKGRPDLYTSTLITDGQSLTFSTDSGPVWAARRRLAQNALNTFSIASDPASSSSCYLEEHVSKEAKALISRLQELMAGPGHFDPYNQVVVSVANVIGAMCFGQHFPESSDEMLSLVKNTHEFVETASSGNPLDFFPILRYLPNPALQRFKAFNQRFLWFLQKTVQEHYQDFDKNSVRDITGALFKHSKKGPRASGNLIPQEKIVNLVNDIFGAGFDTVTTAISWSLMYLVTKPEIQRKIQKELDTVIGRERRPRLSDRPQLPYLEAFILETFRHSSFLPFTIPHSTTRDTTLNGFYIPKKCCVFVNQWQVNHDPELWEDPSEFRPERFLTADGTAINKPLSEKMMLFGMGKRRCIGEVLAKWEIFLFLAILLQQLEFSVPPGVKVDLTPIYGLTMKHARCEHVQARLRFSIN
The data set is described as follows: Inhibition of CYP1A2 (unknown origin). The format is ADME.

For data set [18], the target named is Cytochrome P450 3A4 (Homo sapiens, UniProt P08684). The data set can be described thus: Inhibition of CYP3A4 (unknown origin). In kind it is ADME.

The values that follow come from ChEMBL document CHEMBL4033702, “Challenges in the development of an M4 PAM preclinical candidate: The discovery, SAR, and in vivo characterization of a series of 3-aminoazetidine-derived amides” (Bioorg Med Chem Lett, 2017).

What is called IC50 is the concentration that gives 50% inhibition. In general, clearance refers to the rate of elimination divided by the concentration. As usually defined, the EC50 is the midpoint of the concentration-response curve. A word on the Kp: it is the ratio of the level in a tissue or fluid to that in plasma or blood. One may read the efflux ratio as the permeability from basolateral to apical divided by that in the opposite direction, in the common usage.

Bounds are passed on as bounds.

Cytochrome P450 2D6, sequence (P10635 whole entry): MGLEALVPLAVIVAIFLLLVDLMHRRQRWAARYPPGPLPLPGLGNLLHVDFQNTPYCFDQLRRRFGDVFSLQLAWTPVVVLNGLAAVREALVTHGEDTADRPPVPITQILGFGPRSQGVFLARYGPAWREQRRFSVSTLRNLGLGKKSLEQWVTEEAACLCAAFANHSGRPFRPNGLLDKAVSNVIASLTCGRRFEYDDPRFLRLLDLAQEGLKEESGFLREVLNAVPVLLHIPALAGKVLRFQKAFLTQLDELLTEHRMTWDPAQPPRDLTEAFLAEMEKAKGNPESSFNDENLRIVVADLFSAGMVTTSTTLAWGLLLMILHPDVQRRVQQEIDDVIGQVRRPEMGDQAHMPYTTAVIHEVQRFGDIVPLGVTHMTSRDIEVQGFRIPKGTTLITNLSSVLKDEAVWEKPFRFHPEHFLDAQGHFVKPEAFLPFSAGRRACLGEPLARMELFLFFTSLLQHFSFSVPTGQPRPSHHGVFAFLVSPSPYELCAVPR
Cytochrome P450 2C9, sequence (P11712 whole entry): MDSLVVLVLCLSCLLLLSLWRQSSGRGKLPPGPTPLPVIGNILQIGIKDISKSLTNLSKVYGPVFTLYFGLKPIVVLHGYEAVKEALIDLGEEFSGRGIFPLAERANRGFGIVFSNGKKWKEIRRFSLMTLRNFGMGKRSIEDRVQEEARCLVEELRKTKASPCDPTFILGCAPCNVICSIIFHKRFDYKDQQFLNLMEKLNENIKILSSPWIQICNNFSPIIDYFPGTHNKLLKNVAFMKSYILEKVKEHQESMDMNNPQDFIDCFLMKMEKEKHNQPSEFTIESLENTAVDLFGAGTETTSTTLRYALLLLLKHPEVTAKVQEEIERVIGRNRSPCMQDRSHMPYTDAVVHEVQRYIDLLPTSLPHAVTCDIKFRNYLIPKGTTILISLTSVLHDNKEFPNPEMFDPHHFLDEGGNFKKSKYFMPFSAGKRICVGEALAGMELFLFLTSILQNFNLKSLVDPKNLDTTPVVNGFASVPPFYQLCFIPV
Cytochrome P450 3A4, sequence (P08684 whole entry): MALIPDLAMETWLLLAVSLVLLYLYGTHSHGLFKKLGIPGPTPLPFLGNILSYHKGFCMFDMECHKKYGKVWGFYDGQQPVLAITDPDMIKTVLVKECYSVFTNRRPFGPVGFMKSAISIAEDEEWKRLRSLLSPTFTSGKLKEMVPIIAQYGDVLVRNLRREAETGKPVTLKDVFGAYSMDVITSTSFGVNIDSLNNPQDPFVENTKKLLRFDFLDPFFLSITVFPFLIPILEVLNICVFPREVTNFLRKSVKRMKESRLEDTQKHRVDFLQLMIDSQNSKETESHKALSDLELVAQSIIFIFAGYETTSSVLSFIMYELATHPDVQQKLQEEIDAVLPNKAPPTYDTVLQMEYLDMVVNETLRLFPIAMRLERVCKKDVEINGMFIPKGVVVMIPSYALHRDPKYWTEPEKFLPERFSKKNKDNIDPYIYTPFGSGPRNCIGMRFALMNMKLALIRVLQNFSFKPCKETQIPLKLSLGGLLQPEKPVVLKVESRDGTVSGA

With `Cc1nnc2sc(C(=O)NC3CN(c4ccc(C(F)(F)F)nc4)C3)c(N)c2c1C`, the half-inhibitory concentration (IC50) in data set [1], in data set [7], in data set [17] and in [18] was more than 30 µM each time. The compound further came in with a clearance in data set [2] of 8.8 mL/min/kg. In addition, the Activity was 55% in data set [3], 48% in [6], 55 - 56% in data set [11] and 44% in [12]. The “K(p,uu,brain)” value in data set [4] worked out at 0.33. The Vd in data set [5] worked out at 0.89 L/kg. Moreover, the concentration for a half-maximal effect (EC50) in data set [8] is 0.96 µM; in data set [14] it was 0.076 µM. Also, the partition ratio (Kp) in data set [9] stood at 0.12. For the same compound, the %max was 75% in [10] and 43% in data set [16]. Moreover, the half-life in data set [13] is 1.3 h. Besides, the efflux ratio in [15] was found to be 8.5.
